Results: paper PMC5042352 (Analytical methods : advancing methods and applications, 2016)
Like-named read-outs stand apart in the source and are kept apart here.

Tests used:
[1] = type: in vivo, human (Chinese male healthy subjects)
[2] = Stability of the analytes in human plasma at QC levels; type: in vitro ADME; details: for Short-term Dev. (%) / Short-term MCM ± SD: 6 h, r.t.; for Short-term Dev. (%) / Short-term MCM ± SD / Long-term Dev. (%) / Long-term MCM ± SD / Freeze–thaw Dev. (%) / Freeze–thaw MCM ± SD: human plasma; for Short-term Dev. (%) / Short-term MCM ± SD / Long-term Dev. (%) / Long-term MCM ± SD / The autosampler Dev. (24h, %) / The autosampler MCM ± SD (24h) / The autosampler Dev. (48h, %) / The autosampler MCM ± SD (48h) / Freeze–thaw Dev. (%) / Freeze–thaw MCM ± SD: n = 5; for Long-term Dev. (%) / Long-term MCM ± SD: 40 days; for Long-term Dev. (%) / Long-term MCM ± SD / Freeze–thaw Dev. (%) / Freeze–thaw MCM ± SD: −40 °C; for The autosampler Dev. (24h, %) / The autosampler MCM ± SD (24h) / The autosampler Dev. (48h, %) / The autosampler MCM ± SD (48h): autosampler r.t.; for Freeze–thaw Dev. (%) / Freeze–thaw MCM ± SD: four cycles
Outline: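 QC plasma made by spiking working solution into drug-free human plasma (1:9); the phosphate ester is pre-stabilised with 2M sodium cacodylate and 50% KF. Freeze-thaw: frozen at −40 °C for 24 h, thawed at 25 °C. Short-term: 6 h at room temperature. Long-term: −40 °C for 40 days. Quantified by UPLC-MS/MS against 1/x-weighted analyte/IS peak-area-ratio calibration curves.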

For `CCC(=O)OCC(=O)[C@@]1(O)[C@@H](C)C[C@H]2[C@@H]3CCC4=CC(=O)C=C[C@]4(C)[C@@]3(F)[C@@H](O)C[C@@]21C` [B21P, betamethasone 21-monopropionate], the “plasma concentration in healthy subjects' plasma samples (detectability)” value ([1]; after i.m. injection of the compound medicine BSP and BDP) was “slightly above the LLOQ”, the “Short-term Dev. (%)” value ([2]; high QC) was −8.64% and the “Short-term MCM ± SD” value ([2]; high QC) was 3.944 ± 0.303 × 10^−9 mol·dm^−3. For the same compound, the “Long-term Dev. (%)” value ([2]; high QC) was −9.13%, the “Long-term MCM ± SD” value ([2]; high QC) was 3.924 ± 0.078 × 10^−9 mol·dm^−3 and the “The autosampler Dev. (24h, %)” value ([2]; high QC) was −8.3%. For the same compound, the “The autosampler MCM ± SD (24h)” value ([2]; high QC) was 3.960 ± 0.160 × 10^−9 mol·dm^−3, the “The autosampler Dev. (48h, %)” value ([2]; high QC) was −9.13% and the “The autosampler MCM ± SD (48h)” value ([2]; high QC) was 3.924 ± 0.171 × 10^−9 mol·dm^−3. For the same compound, the “Freeze–thaw Dev. (%)” value ([2]; high QC) was −2.48%, the “Freeze–thaw MCM ± SD” value ([2]; high QC) was 4.211 ± 0.301 × 10^−9 mol·dm^−3 and the “Short-term Dev. (%)” value ([2]; low QC) was 2.97%. For the same compound, the “Short-term MCM ± SD” value ([2]; low QC) was 0.463 ± 0.062 × 10^−9 mol·dm^−3, the “Long-term Dev. (%)” value ([2]; low QC) was 8.42% and the “Long-term MCM ± SD” value ([2]; low QC) was 0.488 ± 0.067 × 10^−9 mol·dm^−3. The “The autosampler Dev. (24h, %)” value ([2]; low QC) was 7.92%, the “The autosampler MCM ± SD (24h)” value ([2]; low QC) was 0.486 ± 0.020 × 10^−9 mol·dm^−3 and the “The autosampler Dev. (48h, %)” value ([2]; low QC) was −0.5%. The “The autosampler MCM ± SD (48h)” value ([2]; low QC) was 0.448 ± 0.038 × 10^−9 mol·dm^−3, the “Freeze–thaw Dev. (%)” value ([2]; low QC) was 2.97% and the “Freeze–thaw MCM ± SD” value ([2]; low QC) was 0.463 ± 0.024 × 10^−9 mol·dm^−3. The “Short-term Dev. (%)” value ([2]; middle QC) was −2.87%, the “Short-term MCM ± SD” value ([2]; middle QC) was 1.873 ± 0.094 × 10^−9 mol·dm^−3 and the “Long-term Dev. (%)” value ([2]; middle QC) was −1.98%. For the same compound, the “Long-term MCM ± SD” value ([2]; middle QC) was 1.891 ± 0.143 × 10^−9 mol·dm^−3, the “The autosampler Dev. (24h, %)” value ([2]; middle QC) was 2.05% and the “The autosampler MCM ± SD (24h)” value ([2]; middle QC) was 1.993 ± 0.129 × 10^−9 mol·dm^−3. For the same compound, the “The autosampler MCM ± SD (48h)” value ([2]; middle QC) was 2.007 ± 0.156 × 10^−9 mol·dm^−3, the “Freeze–thaw Dev. (%)” value ([2]; middle QC) was 1.08% and the “Freeze–thaw MCM ± SD” value ([2]; middle QC) was 1.949 ± 0.147 × 10^−9 mol·dm^−3.
For `C[C@H]1C[C@H]2[C@@H]3CCC4=CC(=O)C=C[C@]4(C)[C@@]3(F)[C@@H](O)C[C@]2(C)[C@@]1(O)C(=O)CO` [BOH, betamethasone], the “AUC0–∞” value ([1]; Reference formulation, mean ± SD, n = 23) was 915.3 ± 206.5 × 10^−9 mol·dm^−3·h^−1, the “AUC0–∞” value ([1]; Test formulation, mean ± SD, n = 23) was 856.6 ± 269.4 × 10^−9 mol·dm^−3·h^−1 and the “AUC0–t” value ([1]; Test formulation, t = 4 h (BDP), 120 h (BOH), 360 h (B17P), mean ± SD, n = 23) was 820.2 ± 249.4 × 10^−9 mol·dm^−3·h^−1. The “Short-term Dev. (%)” value ([2]; high QC) was 8.02%, the “Short-term MCM ± SD” value ([2]; high QC) was 64.74 ± 5.074 × 10^−9 mol·dm^−3 and the “Long-term Dev. (%)” value ([2]; high QC) was −12.3%. For the same compound, the “Long-term MCM ± SD” value ([2]; high QC) was 52.55 ± 2.816 × 10^−9 mol·dm^−3, the “The autosampler Dev. (24h, %)” value ([2]; high QC) was −10.82% and the “The autosampler MCM ± SD (24h)” value ([2]; high QC) was 53.47 ± 2.906 × 10^−9 mol·dm^−3. For the same compound, the “The autosampler Dev. (48h, %)” value ([2]; high QC) was 6.68%, the “The autosampler MCM ± SD (48h)” value ([2]; high QC) was 63.95 ± 3.102 × 10^−9 mol·dm^−3 and the “Freeze–thaw Dev. (%)” value ([2]; high QC) was 5.54%. The “Freeze–thaw MCM ± SD” value ([2]; high QC) was 63.29 ± 2.673 × 10^−9 mol·dm^−3, the “Short-term Dev. (%)” value ([2]; low QC) was 9.63% and the “Short-term MCM ± SD” value ([2]; low QC) was 0.610 ± 0.048 × 10^−9 mol·dm^−3. The “Long-term Dev. (%)” value ([2]; low QC) was 7.34%, the “Long-term MCM ± SD” value ([2]; low QC) was 0.597 ± 0.064 × 10^−9 mol·dm^−3 and the “The autosampler Dev. (24h, %)” value ([2]; low QC) was 5.04%. For the same compound, the “The autosampler MCM ± SD (24h)” value ([2]; low QC) was 0.584 ± 0.056 × 10^−9 mol·dm^−3, the “The autosampler Dev. (48h, %)” value ([2]; low QC) was 2.29% and the “The autosampler MCM ± SD (48h)” value ([2]; low QC) was 0.569 ± 0.087 × 10^−9 mol·dm^−3. For the same compound, the “Freeze–thaw Dev. (%)” value ([2]; low QC) was 3.67%, the “Freeze–thaw MCM ± SD” value ([2]; low QC) was 0.577 ± 0.038 × 10^−9 mol·dm^−3 and the “Short-term Dev. (%)” value ([2]; middle QC) was 8.82%. For the same compound, the “Short-term MCM ± SD” value ([2]; middle QC) was 10.87 ± 0.633 × 10^−9 mol·dm^−3, the “Long-term Dev. (%)” value ([2]; middle QC) was 5.78% and the “Long-term MCM ± SD” value ([2]; middle QC) was 10.57 ± 0.577 × 10^−9 mol·dm^−3. For the same compound, the “The autosampler MCM ± SD (24h)” value ([2]; middle QC) was 10.20 ± 0.505 × 10^−9 mol·dm^−3, the “The autosampler Dev. (48h, %)” value ([2]; middle QC) was 3.89% and the “The autosampler MCM ± SD (48h)” value ([2]; middle QC) was 10.38 ± 0.513 × 10^−9 mol·dm^−3. The “Freeze–thaw Dev. (%)” value ([2]; middle QC) was 4.88% and the “Freeze–thaw MCM ± SD” value ([2]; middle QC) was 10.48 ± 0.645 × 10^−9 mol·dm^−3.
With `C[C@H]1C[C@H]2[C@@H]3CCC4=CC(=O)C=C[C@]4(C)[C@@]3(F)[C@@H](O)C[C@]2(C)[C@@]1(O)C(=O)COP(=O)([O-])[O-].[Na+].[Na+]` [BSP, betamethasone sodium phosphate] the “Short-term Dev. (%)” value ([2]; high QC) was −3.78%, the “Short-term MCM ± SD” value ([2]; high QC) was 310.9 ± 14.43 × 10^−9 mol·dm^−3 and the “Long-term Dev. (%)” value ([2]; high QC) was −1.02%. For the same compound, the “Long-term MCM ± SD” value ([2]; high QC) was 320.0 ± 10.35 × 10^−9 mol·dm^−3, the “The autosampler Dev. (24h, %)” value ([2]; high QC) was −2.94% and the “The autosampler MCM ± SD (24h)” value ([2]; high QC) was 313.6 ± 35.39 × 10^−9 mol·dm^−3. The “The autosampler Dev. (48h, %)” value ([2]; high QC) was 11.19%, the “The autosampler MCM ± SD (48h)” value ([2]; high QC) was 359.2 ± 22.46 × 10^−9 mol·dm^−3 and the “Freeze–thaw Dev. (%)” value ([2]; high QC) was −2.50%. The “Freeze–thaw MCM ± SD” value ([2]; high QC) was 315.1 ± 4.665 × 10^−9 mol·dm^−3, the “Short-term Dev. (%)” value ([2]; low QC) was −1.19% and the “Short-term MCM ± SD” value ([2]; low QC) was 4.988 ± 0.250 × 10^−9 mol·dm^−3. For the same compound, the “Long-term Dev. (%)” value ([2]; low QC) was −1.07%, the “Long-term MCM ± SD” value ([2]; low QC) was 4.994 ± 0.560 × 10^−9 mol·dm^−3 and the “The autosampler Dev. (24h, %)” value ([2]; low QC) was 4.03%. For the same compound, the “The autosampler MCM ± SD (24h)” value ([2]; low QC) was 5.252 ± 0.696 × 10^−9 mol·dm^−3, the “The autosampler Dev. (48h, %)” value ([2]; low QC) was 10.63% and the “The autosampler MCM ± SD (48h)” value ([2]; low QC) was 5.585 ± 0.616 × 10^−9 mol·dm^−3. The “Freeze–thaw Dev. (%)” value ([2]; low QC) was −2.84%, the “Freeze–thaw MCM ± SD” value ([2]; low QC) was 4.905 ± 0.357 × 10^−9 mol·dm^−3 and the “Short-term Dev. (%)” value ([2]; middle QC) was −2.55%. The “Short-term MCM ± SD” value ([2]; middle QC) was 39.36 ± 5.767 × 10^−9 mol·dm^−3, the “Long-term Dev. (%)” value ([2]; middle QC) was −1.06% and the “Long-term MCM ± SD” value ([2]; middle QC) was 39.94 ± 5.576 × 10^−9 mol·dm^−3. For the same compound, the “The autosampler Dev. (24h, %)” value ([2]; middle QC) was 1.08%, the “The autosampler MCM ± SD (24h)” value ([2]; middle QC) was 40.83 ± 5.209 × 10^−9 mol·dm^−3 and the “The autosampler Dev. (48h, %)” value ([2]; middle QC) was 9.88%. The “The autosampler MCM ± SD (48h)” value ([2]; middle QC) was 44.38 ± 5.581 × 10^−9 mol·dm^−3, the “Freeze–thaw Dev. (%)” value ([2]; middle QC) was −2.67% and the “Freeze–thaw MCM ± SD” value ([2]; middle QC) was 39.30 ± 5.785 × 10^−9 mol·dm^−3. For the same compound, the “stability in human blank plasma” value ([2]; without stabilizer (sodium cacodylate, potassium fluoride)) was “labile”.
